Measured values taken from ChEMBL document CHEMBL3227952, “Potential organ- or tumor-imaging agents. 18. Radioiodinated diamines and bisquaternaries” (J Med Chem, 1979).

Tests used:
Conditions in all cases: in vivo
[1] = system: Liver; assay: Drug uptake in Sprague-Dawley rat liver at 6.3 uCi, iv after 2 hrs by liquid scintillation counting; type: ADME, organism-based
In short: (§1)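 Adult male Sprague-Dawley rats (200–420 g) got ¹⁴C-labelled bisquaternary (20.9 µCi/mg) in saline, 0.1 mL, by tail vein under ether anesthesia. Five rats per time point were exsanguinated under ether. Organs were excised, rinsed, blotted and weighed. Duplicate samples underwent liquid scintillation counting, with quench corrected by the external standard-channels ratio. Results are % administered dose/g, mean ± SEM.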

[2] = Drug uptake in Sprague-Dawley rat intervertebral disk at 6.3 uCi, iv after 2 hrs by liquid scintillation counting; type: ADME, organism-based; in short: as §1
[3] = system: Lung; assay: Drug uptake in Sprague-Dawley rat lung at 6.3 uCi, iv after 2 hrs by liquid scintillation counting; type: ADME, organism-based; in short: as §1
[4] = system: Pancreas; assay: Drug uptake in Sprague-Dawley rat pancreas at 6.3 uCi, iv after 2 hrs by liquid scintillation counting; type: ADME, organism-based; in short: as §1
[5] = system: Testes; assay: Drug uptake in Sprague-Dawley rat testes at 6.3 uCi, iv after 0.5 hrs by liquid scintillation counting; type: ADME, organism-based, Testis
In short: (§2)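 [¹⁴C]Hexamethonium diiodide in saline (15 mg/5.0 mL), 20.9 μCi/mg, 0.1 mL injected into the tail vein of ether-anesthetized adult male Sprague-Dawley rats (200–420 g). At 0.5 or 2 h rats were exsanguinated under ether and organs excised, rinsed, blotted and weighed. Duplicate samples were counted by liquid scintillation, with quench corrected by external standard-channels ratio. Results are % administered dose/g, mean ± SEM, five rats.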

[6] = system: Kidney; assay: Drug uptake in Sprague-Dawley rat kidney at 6.3 uCi, iv after 0.5 hrs by liquid scintillation counting; type: ADME, organism-based; in short: as §1
[7] = system: Heart; assay: Drug uptake in Sprague-Dawley rat heart at 6.3 uCi, iv after 0.5 hrs by liquid scintillation counting; type: ADME, organism-based; in short: as §1
[8] = Drug uptake in Sprague-Dawley rat trachea at 6.3 uCi, iv after 2 hrs by liquid scintillation counting; type: ADME, organism-based; in short: as §2
[9] = Drug uptake in Sprague-Dawley rat diaphragm at 6.3 uCi, iv after 0.5 hrs by liquid scintillation counting; type: ADME, organism-based; in short: as §1
[10] = system: Adrenal; assay: Drug uptake in Sprague-Dawley rat adrenal at 6.3 uCi, iv after 0.5 hrs by liquid scintillation counting; type: ADME, organism-based, Adrenal gland; in short: as §1
[11] = Drug uptake in Sprague-Dawley rat meninges at 6.3 uCi, iv after 2 hrs by liquid scintillation counting; type: ADME, organism-based; in short: as §1
[12] = system: Heart; assay: Drug uptake in Sprague-Dawley rat heart at 6.3 uCi, iv after 2 hrs by liquid scintillation counting; type: ADME, organism-based; in short: as §1
[13] = system: Liver; assay: Drug uptake in Sprague-Dawley rat liver at 6.3 uCi, iv after 0.5 hrs by liquid scintillation counting; type: ADME, organism-based; in short: as §1
[14] = system: Blood; assay: Drug uptake in Sprague-Dawley rat blood at 6.3 uCi, iv after 0.5 hrs by liquid scintillation counting; type: ADME, organism-based; in short: as §1
[15] = Drug uptake in Sprague-Dawley rat intervertebral disk at 6.3 uCi, iv after 0.5 hrs by liquid scintillation counting; type: ADME, organism-based; in short: as §1
[16] = system: Spleen; assay: Drug uptake in Sprague-Dawley rat spleen at 6.3 uCi, iv after 0.5 hrs by liquid scintillation counting; type: ADME, organism-based; in short: as §2
[17] = system: Thyroid gland; assay: Drug uptake in Sprague-Dawley rat thyroid at 6.3 uCi, iv after 0.5 hrs by liquid scintillation counting; type: ADME, organism-based; in short: as §2
[18] = system: Pancreas; assay: Drug uptake in Sprague-Dawley rat pancreas at 6.3 uCi, iv after 0.5 hrs by liquid scintillation counting; type: ADME, organism-based; in short: as §1
[19] = system: Blood; assay: Drug uptake in Sprague-Dawley rat blood at 6.3 uCi, iv after 2 hrs by liquid scintillation counting; type: ADME, organism-based; in short: as §1
[20] = system: Brain; assay: Drug uptake in Sprague-Dawley rat brain at 6.3 uCi, iv after 2 hrs by liquid scintillation counting; type: ADME, organism-based; in short: as §1
[21] = system: Lung; assay: Drug uptake in Sprague-Dawley rat lung at 6.3 uCi, iv after 0.5 hrs by liquid scintillation counting; type: ADME, organism-based; in short: as §1
[22] = system: Thyroid gland; assay: Drug uptake in Sprague-Dawley rat thyroid at 6.3 uCi, iv after 2 hrs by liquid scintillation counting; type: ADME, organism-based; in short: as §2
[23] = system: Brain; assay: Drug uptake in Sprague-Dawley rat brain at 6.3 uCi, iv after 0.5 hrs by liquid scintillation counting; type: ADME, organism-based; in short: as §1
[24] = Drug uptake in Sprague-Dawley rat meninges at 6.3 uCi, iv after 0.5 hrs by liquid scintillation counting; type: ADME, organism-based; in short: as §1
[25] = system: Spleen; assay: Drug uptake in Sprague-Dawley rat spleen at 6.3 uCi, iv after 2 hrs by liquid scintillation counting; type: ADME, organism-based; in short: as §2
[26] = system: Kidney; assay: Drug uptake in Sprague-Dawley rat kidney at 6.3 uCi, iv after 2 hrs by liquid scintillation counting; type: ADME, organism-based; in short: as §1
[27] = system: Testes; assay: Drug uptake in Sprague-Dawley rat testes at 6.3 uCi, iv after 2 hrs by liquid scintillation counting; type: ADME, organism-based, Testis; in short: as §2
[28] = system: Adrenal; assay: Drug uptake in Sprague-Dawley rat adrenal at 6.3 uCi, iv after 2 hrs by liquid scintillation counting; type: ADME, organism-based, Adrenal gland; in short: as §1
[29] = Drug uptake in Sprague-Dawley rat diaphragm at 6.3 uCi, iv after 2 hrs by liquid scintillation counting; type: ADME, organism-based; in short: as §1
[30] = Drug uptake in Sprague-Dawley rat trachea at 6.3 uCi, iv after 0.5 hrs by liquid scintillation counting; type: ADME, organism-based; in short: as §2

C[N+](C)([14CH3])CCCCCC[N+](C)(C)[14CH3].[I-].[I-]
Drug uptake [1]: 0.049 % ID/g
Drug uptake [2]: 0.144 % ID/g
Drug uptake [3]: 0.137 % ID/g
Drug uptake [4]: 0.016 % ID/g
Drug uptake [5]: 0.097 % ID/g
Drug uptake [6]: 2.616 % ID/g
Drug uptake [7]: 0.145 % ID/g
Drug uptake [8]: 0.127 % ID/g
Drug uptake [9]: 0.094 % ID/g
Drug uptake [10]: 0.104 % ID/g
Drug uptake [11]: 0.413 % ID/g
Drug uptake [12]: 0.018 % ID/g
Drug uptake [13]: 0.112 % ID/g
Drug uptake [14]: 0.31 % ID/g
Drug uptake [15]: 1.094 % ID/g
Drug uptake [16]: 0.123 % ID/g
Drug uptake [17]: 0.206 % ID/g
Drug uptake [18]: 0.079 % ID/g
Drug uptake [19]: 0.02 % ID/g
Drug uptake [20]: 0.018 % ID/g
Drug uptake [21]: 0.377 % ID/g
Drug uptake [22]: 0.047 % ID/g
Drug uptake [23]: 0.018 % ID/g
Drug uptake [24]: 0.301 % ID/g
Drug uptake [25]: 0.051 % ID/g
Drug uptake [26]: 1.384 % ID/g
Drug uptake [27]: 0.022 % ID/g
Drug uptake [28]: 0.043 % ID/g
Drug uptake [29]: 0.014 % ID/g
Drug uptake [30]: 1.35 % ID/g
